A1 apoptosis 2: A1 inhibition read as caspase activation; MEF A1-2A-BIM cells, caspase-Glo luminescence, 3 h; percent of clofoctol response, DMSO zero; caspase activation, % (concentration not given with the values); 24,000 tested, under 10 active; AID 2465; in the data active = caspase activation above about 5.9%; inconclusive = no clear call, values can overlap the other calls; inactive = below about 2.2%
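Material: A1-2A-BIM-expressing MEF cells. Buffer or medium: RPMI-1640 plus 10% FBS. Incubation: cells settled overnight, compound exposure 3 h at 37 °C, 5% CO2. Signal: Caspase-Glo 3/7 luminescence, 1 h at room temperature.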
INS-1E rescue: INS-1E beta cell protection from cytokine death; INS-1E cytokine-induced death, ATP luminescence, 48 h; normalised: neutral wells 0, positive control 100; protection from cytokine-induced ATP loss, % at 10 µM; 0.1% of 20,000 active; AID 488910;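 active = mean replicate protection from cytokine-induced ATP loss at least 50% and at least 75% of replicates each reaching 50%; inconclusive = meets only one of the two criteria, mean or replicate share; inactive = fails both the mean and replicate share criteria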
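Assay system: INS-1E rat cells / Quantity: 8000 cells per well / Medium: RPMI without phenol red, 5% FBS / Probe or stimulus: three-cytokine cocktail (IFN-γ, TNF-α, IL-1β) / Dosing: one compound concentration, pin transfer / Timing: 48 h co-treatment, 10 min post-lysis read / Technique: CellTiter-Glo luminescence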
T cruzi HTS: inhibitors of intracellular Trypanosoma cruzi | 4.9% of 22,000 active | intracellular Trypanosoma cruzi in host cells, plate reader | AID 651903 | activity score (inhibition), % at 5.01 µM; in the data active = activity score above about 55%; inconclusive = no clear call, values can overlap the other calls;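 note: parasites and compound incubated about four days before reading; 0% = median of neutral control wells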
The depositor's hits bear a star; ? = inconclusive; nt = no result shown. This excerpt belongs to a sample that is enriched for hits.

SMILES	A1 apoptosis 2	INS-1E rescue	T cruzi HTS
C[C@H]1CN([C@@H](C)CO)C(=O)c2cccc(NC(=O)c3nc4ccccc4s3)c2O[C@@H]1CN(C)Cc1ccc2c(c1)OCO2	nt	-27.2	59.1*
C[C@@H]1CN([C@H](C)CO)C(=O)c2cccc(NC(=O)C3CCCCC3)c2O[C@H]1CN(C)Cc1ccc(Oc2ccccc2)cc1	-1.4	-26.7	69.1*
CC(C)NC(=O)Nc1ccc2c(c1)CC(=O)N([C@H](C)CO)C[C@H](C)[C@@H](CN(C)S(=O)(=O)c1cccs1)O2	-0.3	nt	nt
CC(C)NC(=O)N(C)C[C@H]1Oc2c(NC(=O)C3CCOCC3)cccc2C(=O)N([C@@H](C)CO)C[C@H]1C	-0.1	7.3	18.4
C[C@H]1CN([C@@H](C)CO)C(=O)Cc2cc(NC(=O)Nc3ccccc3)ccc2O[C@@H]1CN(C)Cc1ccc(C(=O)Nc2ccccc2N)cc1	-1.0	nt	nt
C[C@H]1CN([C@@H](C)CO)C(=O)c2cccc(NC(=O)CCCCCC(=O)Nc3ccccc3N)c2O[C@H]1CN(C)Cc1ccc(-c2ccccc2)cc1	1.2	-5.4	67.9*
C[C@H](CO)N1C[C@H](C)[C@@H](CN(C)C(=O)c2ccccc2)OCCCC[C@H](C)Oc2ccc(NC(=O)Nc3ccc4c(c3)OCO4)cc2C1=O	0.4	nt	nt
C[C@@H]1CN([C@H](C)CO)C(=O)c2cccc(NC(=O)Nc3ccc(C(F)(F)F)cc3)c2O[C@@H]1CN(C)C(=O)Nc1ccc2c(c1)OCO2	0.2	-35.7	43.6
C[C@@H]1CN([C@H](C)CO)C(=O)Cc2cc(NC(=O)Nc3ccc4c(c3)OCO4)ccc2O[C@@H]1CN(C)Cc1ccccc1	nt	6.0	37.2
COc1ccc(NC(=O)Nc2ccc3c(c2)C(=O)N([C@H](C)CO)C[C@H](C)[C@H](CN(C)C(=O)Nc2ccc(C(F)(F)F)cc2)OCCCC[C@@H](C)O3)cc1	-0.5	2.4	54.9
C[C@H](CO)N1C[C@H](C)[C@H](CN(C)S(=O)(=O)c2cccc(F)c2)Oc2ncc(-c3cc4ccccc4o3)cc2C1=O	-1.2	-21.5	64.1*
C[C@H](CO)N1C[C@H](C)[C@@H](CN(C)Cc2ccccc2)Oc2ccc(NS(=O)(=O)c3ccc(F)cc3)cc2C1=O	nt	-7.5	-0.5
Cc1cc(C(=O)Nc2cccc3c2O[C@H](CN(C)Cc2ccc(-c4ccccc4)cc2)[C@H](C)CN([C@@H](C)CO)C3=O)n(C)n1	-0.1	-22.9	-26.1
C[C@@H]1CN([C@H](C)CO)C(=O)c2cccc(NC(=O)c3ccncc3)c2O[C@@H]1CN(C)Cc1ccc(C(F)(F)F)cc1	0.1	-4.9	-1.3
Cc1ccc(S(=O)(=O)Nc2ccc3c(c2)C(=O)N([C@@H](C)CO)C[C@@H](C)[C@@H](CN(C)Cc2ccc(Cl)c(Cl)c2)O3)cc1	nt	-37.4	63.9*
C[C@@H]1CN([C@@H](C)CO)C(=O)c2cc(NC(=O)Nc3ccc(F)cc3)ccc2O[C@@H](C)CCCCO[C@H]1CN(C)Cc1ccc(Cl)c(Cl)c1	-0.7	nt	nt
C[C@@H]1CN([C@H](C)CO)C(=O)Cc2cc(NC(=O)Nc3ccc(C(F)(F)F)cc3)ccc2O[C@@H]1CN(C)S(=O)(=O)c1ccc(F)cc1	-0.3	-8.6	71.6*
Cc1cccc(S(=O)(=O)N(C)C[C@@H]2OCc3cnnn3CCCC(=O)N([C@H](C)CO)C[C@H]2C)c1	nt	nt	5.0
C[C@@H]1CCCCO[C@@H](CN(C)Cc2ccc(Cl)c(Cl)c2)[C@@H](C)CN([C@H](C)CO)C(=O)c2cc(NC(=O)c3ccccc3)ccc2O1	-1.1	-43.1	65.3*
C[C@H]1CN([C@@H](C)CO)C(=O)Cc2cc(NS(=O)(=O)c3ccc(F)cc3)ccc2O[C@H]1CN(C)C(=O)Nc1ccccc1	-0.6	8.2	-38.1
C[C@H](CO)N1C[C@H](C)[C@H](CN(C)Cc2ccc(C(F)(F)F)cc2)Oc2c(NC(=O)C3CCCCC3)cccc2C1=O	nt	-28.1	1.5
O=C(N/N=C/c1cc(I)cc(I)c1O)c1ccccn1	-0.1	-107.1	91.4*
C[C@@H]1CN([C@H](C)CO)C(=O)c2cc(NC(=O)Nc3ccc(F)cc3)ccc2O[C@@H](C)CCCCO[C@H]1CN(C)C(=O)Nc1ccc(C(F)(F)F)cc1	-0.1	nt	nt
C[C@H](CO)N1C[C@H](C)[C@@H](CN(C)Cc2ccc(Cl)c(Cl)c2)Oc2ccc(NC(=O)Cc3cn(C)c4ccccc34)cc2C1=O	-0.5	-8.7	-4.0
C[C@H](CO)N1C[C@H](C)[C@@H](CN(C)C(=O)Nc2ccc(C(F)(F)F)cc2)Oc2c(NC(=O)Nc3ccc(C(F)(F)F)cc3)cccc2C1=O	-0.6	-72.9	78.0*
SMILES	A1 apoptosis 2	INS-1E rescue	T cruzi HTS
Cc1noc(C)c1S(=O)(=O)Nc1ccc2c(c1)C(=O)N([C@H](C)CO)C[C@@H](C)[C@H](CN(C)CC1CCCCC1)OCCCC[C@H](C)O2	-0.8	nt	nt
C[C@H](CO)N1C[C@H](C)[C@H](CN(C)C)Oc2ncc(C#Cc3ccccc3)cc2C1=O	0.0	nt	78.5*
C[C@@H]1CN([C@@H](C)CO)C(=O)Cc2cc(NC(=O)Nc3ccc4c(c3)OCO4)ccc2O[C@@H]1CN(C)Cc1ccc2c(c1)OCO2	nt	-9.2	24.9
C[C@H]1CN([C@@H](C)CO)C(=O)c2cccc(NC(=O)NC3CCCCC3)c2O[C@@H]1CN(C)S(=O)(=O)c1ccc(F)cc1	-0.2	-7.5	4.3
C[C@@H]1CN([C@H](C)CO)C(=O)c2cccc(NC(=O)CCCCCC(=O)Nc3ccccc3N)c2O[C@@H]1CN(C)Cc1ccccc1	nt	0.6	-31.8
C[C@@H]1CN([C@H](C)CO)C(=O)c2cccc(NC(=O)c3cnccn3)c2O[C@H]1CN(C)Cc1ccc(Oc2ccccc2)cc1	nt	-21.8	33.2
C[C@H](CO)N1C[C@H](C)[C@@H](CN(C)Cc2ccc3c(c2)OCO3)Oc2ccc(NS(=O)(=O)c3ccc(F)cc3)cc2C1=O	-1.0	3.2	59.0*
COc1ccc(CN(C)C[C@@H]2OCCCC[C@H](C)Oc3ccc(NS(=O)(=O)c4ccc(F)cc4)cc3C(=O)N([C@@H](C)CO)C[C@H]2C)cc1	-1.5	nt	nt
C[C@H](CO)N1C[C@H](C)[C@H](CN(C)Cc2ccc(Oc3ccccc3)cc2)Oc2ccc(NC(=O)Nc3ccccc3)cc2CC1=O	nt	-9.5	-0.4
C[C@H]1CN([C@@H](C)CO)C(=O)Cc2cc(NC(=O)CCC(F)(F)F)ccc2O[C@H]1CN(C)S(=O)(=O)c1cn(C)cn1	nt	-5.7	-10.0
C[C@@H]1CN([C@@H](C)CO)C(=O)Cc2cc(NC(=O)NC3CCCCC3)ccc2O[C@H]1CN(C)Cc1ccc(C(=O)Nc2ccccc2N)cc1	0.0	nt	nt
C[C@@H]1CN([C@H](C)CO)C(=O)Cc2cc(NS(=O)(=O)c3cn(C)cn3)ccc2O[C@H]1CN(C)C(=O)Nc1cccc2ccccc12	nt	4.0	-8.4
C[C@@H]1CN([C@@H](C)CO)C(=O)Cc2cc(NC(=O)Cc3ccccc3)ccc2O[C@H]1CN(C)Cc1ccc(-c2ccccc2)cc1	1.5	nt	nt
